Calls of active or inactive are those of the source. The calls are words filed in the database; no cut-off is given here.
How the values were obtained:
[1] = target: T1, Interferon-induced guanylate-binding protein 1/Serine/threonine-protein kinase pim-1 (Homo sapiens) (UniProt P11309+P32455); assay: Inhibition of GBP1 (unknown origin)-PIM1 (unknown origin) interaction at 100 nM by SPR analysis; format: protein assay
In short: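 Recombinant PIM1 amine-coupled (50 μg/mL in acetate pH 5.5, ~2000 RU) on an EDC/S-NHS-activated GLM chip; blank acetate-treated channel as reference. Compound co-injected with GBP1 280 nM in TBST, 30 μL/min for 120 s, 15 min dissociation. Carbonic anhydrase 280 nM was the negative control. % inhibition = RU with compound over RU with GBP1 alone; runs done at least three times.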

[2] = target: T1, Interferon-induced guanylate-binding protein 1/Serine/threonine-protein kinase pim-1 (Homo sapiens); assay: Inhibition of GBP1 (unknown origin)-PIM1 (unknown origin) interaction by SPR analysis; format: protein assay
In short: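 Recombinant PIM1 (50 μg/mL in acetate buffer pH 5.5) amine-coupled to GLM chip via EDC/S-NHS (~2000 RU); compound (0.1, 1, 10, 100 nM) co-injected with GBP1 280 nM in TBST, 30 μL/min, 120 s, 15 min dissociation; DMSO 0.2% v/v. CA 280 nM negative control. % inhibition = RU with compound over GBP1-alone maximum; runs at least three times.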

[3] = target: T1, Interferon-induced guanylate-binding protein 1/Serine/threonine-protein kinase pim-1 (Homo sapiens); assay: Inhibition of GBP1-PIM1 interaction in human SKOV3 cells at 100 nM after 3 hrs by co-immunoprecepitation method; format: cell-based; settings: SK-OV-3
In short: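 SKOV3 cells treated 3 h with compound; cells scraped, lysed, PIM1 immunoprecipitated (anti-IgG negative control); co-precipitated GBP1 detected by Western blot with anti-GBP1 (67 kD band, antibodies 1:200 in 5% milk–TBST). Bands quantified by densitometry; DMSO vehicle control.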

T1 sequence (P11309 whole entry, looked up): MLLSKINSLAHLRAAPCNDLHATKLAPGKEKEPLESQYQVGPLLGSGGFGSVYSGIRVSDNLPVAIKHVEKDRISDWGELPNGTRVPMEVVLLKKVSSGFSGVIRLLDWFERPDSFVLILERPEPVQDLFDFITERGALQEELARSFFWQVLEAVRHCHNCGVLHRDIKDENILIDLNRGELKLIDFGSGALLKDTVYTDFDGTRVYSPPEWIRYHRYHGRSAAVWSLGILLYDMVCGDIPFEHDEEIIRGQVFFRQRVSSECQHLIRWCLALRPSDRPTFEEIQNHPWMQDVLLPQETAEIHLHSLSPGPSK
T1 sequence (P32455 whole entry, looked up): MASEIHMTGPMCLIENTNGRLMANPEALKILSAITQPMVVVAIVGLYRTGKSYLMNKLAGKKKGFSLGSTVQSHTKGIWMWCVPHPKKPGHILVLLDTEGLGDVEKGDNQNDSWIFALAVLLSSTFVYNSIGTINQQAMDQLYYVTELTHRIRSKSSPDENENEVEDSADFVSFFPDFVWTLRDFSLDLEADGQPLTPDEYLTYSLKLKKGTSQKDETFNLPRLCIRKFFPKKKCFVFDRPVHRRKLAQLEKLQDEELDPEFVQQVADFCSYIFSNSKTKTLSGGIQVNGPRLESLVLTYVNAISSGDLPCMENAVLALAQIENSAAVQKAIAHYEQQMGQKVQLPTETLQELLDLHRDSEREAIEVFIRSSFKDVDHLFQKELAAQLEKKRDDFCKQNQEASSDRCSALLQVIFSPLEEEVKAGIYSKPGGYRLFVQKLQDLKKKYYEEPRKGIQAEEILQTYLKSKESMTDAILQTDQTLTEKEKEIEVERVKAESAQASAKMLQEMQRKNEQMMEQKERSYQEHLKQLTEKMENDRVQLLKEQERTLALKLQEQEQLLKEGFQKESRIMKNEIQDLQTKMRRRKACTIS

| Compound | inhibition [1] | inhibition [2] | inhibition [3] |
| --- | --- | --- | --- |
| COc1cc2c(cc1OC)N(CCO)C1=C(C(=O)OC1)C2c1cc(OC)c(OC)c(OC)c1 (configuration not stated) | 10% | – | – |
| COc1cc(C2C3=C(COC3=O)N(CCO)c3cc4c(cc32)OCCO4)cc(OC)c1OC (configuration not stated) | inactive | – | – |
| COc1ccc2c(c1)N(CCO)C1=C(C(=O)OC1)C2c1ccccc1 (configuration not stated) | 65% | Dose-dependent effect | Active |
| COc1cc(C2C3=C(COC3=O)N(CCO)c3cc4c(cc32)OCO4)cc(OC)c1O (configuration not stated) | inactive | – | – |
| COc1ccc(C2C3=C(COC3=O)N(CCO)c3cc(OC)ccc32)cc1 (configuration not stated) | 10% | – | – |
| COc1ccc(C2C3=C(COC3=O)N(CCO)c3cc(OC)c(OC)cc32)cc1OC (configuration not stated) | 10% | – | – |
| COc1ccc2c(c1)N(CCO)C1=C(C(=O)OC1)C2c1cc(OC)c(OC)c(OC)c1 (configuration not stated) | 10% | – | inactive |
| O=C1OCC2=C1C(c1ccccc1)c1cc3c(cc1N2CCO)OCCO3 (configuration not stated) | inactive | – | – |
| COc1cc(C2C3=C(COC3=O)N(CCO)c3cc4c(cc32)OCCO4)cc(OC)c1O (configuration not stated) | inactive | – | – |
| COc1ccc(C2C3=C(COC3=O)N(CCO)c3cc4c(cc32)OCCO4)cc1OC (configuration not stated) | inactive | – | – |
| CCc1ccc2c(c1)N(CCO)C1=C(C(=O)OC1)C2c1cccc(Cl)c1 (configuration not stated) | 10% | – | – |
| CCc1ccc2c(c1)N(CCO)C1=C(C(=O)OC1)C2c1cccc(Br)c1 (configuration not stated) | inactive | – | – |
| O=C1OCC2=C1C(c1ccccc1)c1cc3c(cc1N2CCO)OCO3 (configuration not stated) | inactive | – | – |
| COc1ccc(C2C3=C(COC3=O)N(CCO)c3cc4c(cc32)OCO4)cc1OC (configuration not stated) | inactive | – | – |
| COc1cc(C2C3=C(COC3=O)N(CCO)c3cc4c(cc32)OCO4)cc(OC)c1OC (configuration not stated) | inactive | – | – |
| O=C1OCC2=C1C(c1ccc(Cl)c(Cl)c1)c1cc3c(cc1N2CCO)OCCO3 (configuration not stated) | inactive | – | – |
| CCc1ccc2c(c1)N(CCO)C1=C(C(=O)OC1)C2c1ccccc1 (configuration not stated) | inactive | – | – |
| CCc1ccc2c(c1)N(CCO)C1=C(C(=O)OC1)C2c1cc(OC)c(OC)c(OC)c1 (configuration not stated) | inactive | – | – |
| COc1cc(C2C3=C(COC3=O)N(CCO)c3cc4c(cc32)CCC4)cc(OC)c1OC (configuration not stated) | inactive | – | – |
| COc1ccc(C2C3=C(COC3=O)N(CCO)c3cc(OC)c(OC)cc32)cc1 (configuration not stated) | inactive | – | – |
| CCc1ccc2c(c1)N(CCO)C1=C(C(=O)OC1)C2c1ccc(Cl)c(Cl)c1 (configuration not stated) | inactive | – | – |
| COc1cc2c(cc1OC)N(CCO)C1=C(C(=O)OC1)C2c1ccc(Cl)c(Cl)c1 (configuration not stated) | inactive | – | – |

Further lines, with some results ahead:

| inhibition [1] | Compound | inhibition [2] | inhibition [3] |
| --- | --- | --- | --- |
| inactive | O=C1OCC2=C1C(c1cccc(Cl)c1)c1cc3c(cc1N2CCO)OCO3 (configuration not stated) | – | – |
| inactive | O=C1OCC2=C1C(c1ccc(Cl)c(Cl)c1)c1cc3c(cc1N2CCO)CCC3 (configuration not stated) | – | – |
| inactive | COc1ccc2c(c1)N(CCO)C1=C(C(=O)OC1)C2c1ccc(OC)c(OC)c1 (configuration not stated) | – | – |
| inactive | COc1ccc(C2C3=C(COC3=O)N(CCO)c3cc4c(cc32)CCC4)cc1 (configuration not stated) | – | – |
| inactive | O=C1OCC2=C1C(c1ccccc1)c1cc3c(cc1N2CCO)CCC3 (configuration not stated) | – | – |
| 10% | COc1cccc(C2C3=C(COC3=O)N(CCO)c3cc(OC)ccc32)c1 (configuration not stated) | – | – |
| inactive | COc1ccc(C2C3=C(COC3=O)N(CCO)c3cc4c(cc32)OCCO4)cc1 (configuration not stated) | – | – |
| 10% | COc1ccc2c(c1)N(CCO)C1=C(C(=O)OC1)C2c1cccc(Br)c1 (configuration not stated) | – | – |
| inactive | COc1cccc(C2C3=C(COC3=O)N(CCO)c3cc4c(cc32)OCCO4)c1 (configuration not stated) | – | – |
| inactive | O=C1OCC2=C1C(c1cccc(Cl)c1)c1cc3c(cc1N2CCO)CCC3 (configuration not stated) | – | – |
| inactive | COc1cc(C2C3=C(COC3=O)N(CCO)c3cc4c(cc32)CCC4)cc(OC)c1O (configuration not stated) | – | – |
| 10% | COc1cccc(C2C3=C(COC3=O)N(CCO)c3cc(OC)c(OC)cc32)c1 (configuration not stated) | – | – |
| 10% | COc1cc2c(cc1OC)N(CCO)C1=C(C(=O)OC1)C2c1cccc(Cl)c1 (configuration not stated) | – | – |
| inactive | O=C1OCC2=C1C(c1cccc(Br)c1)c1cc3c(cc1N2CCO)CCC3 (configuration not stated) | – | – |
| inactive | O=C1OCC2=C1C(c1cccc(Cl)c1)c1cc3c(cc1N2CCO)OCCO3 (configuration not stated) | – | – |
| inactive | COc1cccc(C2C3=C(COC3=O)N(CCO)c3cc4c(cc32)OCO4)c1 (configuration not stated) | – | – |
| inactive | COc1cc2c(cc1OC)N(CCO)C1=C(C(=O)OC1)C2c1ccccc1 (configuration not stated) | – | – |
| inactive | O=C1OCC2=C1C(c1cccc(Br)c1)c1cc3c(cc1N2CCO)OCCO3 (configuration not stated) | – | – |
| inactive | COc1ccc(C2C3=C(COC3=O)N(CCO)c3cc4c(cc32)OCO4)cc1 (configuration not stated) | – | – |
| 10% | COc1cc2c(cc1OC)N(CCO)C1=C(C(=O)OC1)C2c1cccc(Br)c1 (configuration not stated) | – | – |
| inactive | COc1ccc(C2C3=C(COC3=O)N(CCO)c3cc4c(cc32)CCC4)cc1OC (configuration not stated) | – | – |
| inactive | COc1cccc(C2C3=C(COC3=O)N(CCO)c3cc4c(cc32)CCC4)c1 (configuration not stated) | – | – |

— ChEMBL document CHEMBL3352717, “Identification of the first inhibitor of the GBP1:PIM1 interaction. Implications for the development of a new class of anticancer agents against paclitaxel resistant cancer cells” (J Med Chem, 2014)
